Calls of active or inactive are those of the source. The calls are words filed in the database; no cut-off is given here.
Assays:
[1] = Antiproliferative activity against chinese hamster R2(VC) cells assessed as reduction of viable cells after 96 hrs; settings: Cricetulus griseus
[2] = Antiproliferative activity against chinese hamster RT16 cells expressing human FRalpha assessed as reduction of viable cells after 96 hrs in the presence of 200 nM folic acid; assay type: functional, cell-based; settings: Cricetulus griseus, RT16, 96 h
Outline: (§1)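 Same 96 h CellTiter-blue proliferation set-up in folate-free RPMI/10% dFBS with 2 nM leucovorin. Run in parallel incubations that included 200 nM folic acid alongside the antifolate, to establish FR-dependent uptake.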

[3] = system: Mus musculus; assay: Toxicity in human IGROV1 cells expressing human RFC, FRalpha and PCFT xenografted SCID mouse assessed as weight loss at 40 mg/kg, iv administered on days 3, 7, 11, 15, and 19 postimplantation measured on day 21; assay type: organism-based, IGROV-1; set-up: dose 40 mg/kg, route intravenous; settings: in vivo
Outline: (§2)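 Female ICR SCID mice, 10 weeks old, on a folate-deficient diet from 24 days before implant. Bilateral subcutaneous IGROV1 tumour fragments (30–60 mg, by trocar); mice pooled, then randomised. IV dosing on days 3, 7, 11, 15 and 19. Mice weighed daily; tumours measured by caliper 2–3 times weekly; mice sacrificed at 1500 mg tumour burden. Weight-loss nadir and recovery recorded.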

[4] = system: R2; assay: Antiproliferative activity against chinese hamster R2 cells expressing human PCFT assessed as growth inhibition in the presence of 60 uM adenosine; assay type: functional, cell-based; settings: Cricetulus griseus
Outline: (§3)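 R2/hPCFT4 cells were grown in folate-free RPMI with 25 nM leucovorin and 10% dFBS and exposed to antifolate for up to 96 h. Rescue co-incubations used thymidine (10 µM), adenosine (60 µM) and AICA (320 µM), alone or combined. Viability was read by CellTiter-blue.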

[5] = Antiproliferative activity against chinese hamster PC43-10 expressing human RFC assessed as reduction of viable cells after 96 hrs; assay type: functional; settings: Cricetulus griseus, PC43-10, 96 h
[6] = system: KB; assay: Antiproliferative activity against human KB cells expressing human RFC, FRalpha and PCFT assessed as reduction of viable cells after 96 hrs; assay type: functional, cell-based
[7] = system: IGROV-1; assay: Antitumor activity against human IGROV1 cells expressing human RFC, FRalpha and PCFT xenografted in standard folate diet fed SCID mouse assessed as tumor growth inhibition at 25 to 40 mg/kg, iv administered on days 3, 7, […], […], and […] postimplantation; assay type: functional; settings: dose mg/kg 25-40
[8] = system: R2; assay: Antiproliferative activity against chinese hamster R2 cells assessed as reduction of viable cells after 96 hrs; settings: Cricetulus griseus, R2, 96 h
[9] = system: Mus musculus; assay: Toxicity in human IGROV1 cells expressing human RFC, FRalpha and PCFT xenografted SCID mouse assessed as weight loss at 25 mg/kg, iv administered on days 3, 7, 11, 15, and 19 postimplantation measured on day 13; assay type: organism-based, IGROV-1; set-up: dose 25 mg/kg, route intravenous; settings: in vivo
Outline: as §2

[10] = system: Mus musculus; assay: Toxicity in human IGROV1 cells expressing human RFC, FRalpha and PCFT xenografted SCID mouse assessed as weight loss at 40 mg/kg, iv administered on days 3, 7, 11, 15, and 19 postimplantation measured on day 10 post last treatment; settings: in vivo
[11] = system: R2; assay: Decrease in intracellular ATP concentration in chinese hamster R2 cells expressing human PCFT at 1 uM after 24 hrs by HPLC relative to control at pH 6.8; assay type: functional, Cricetulus griseus; set-up: scale not given: the % may be the effect or the level left
Outline: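 R2/hPCFT4 CHO cells seeded in folate-free RPMI 1640 with 10% dialysed FBS and 25 nM leucovorin (pH 7.2). After 24 h, switched to the same medium buffered to pH 6.8 with 25 mM PIPES/25 mM HEPES. Drug at 1 µM, or vehicle (0.5% DMSO or H2O), for 24 h. Nucleotides extracted; ATP quantified by HPLC against vehicle control.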

[12] = target: T1, Proton-coupled folate transporter (Homo sapiens) (UniProt Q96NT5); assay: Inhibition of human PCFT-mediated [3H]MTX uptake expressed in chinese hamster R2 cells at pH 6.8 […] relative to PMX; assay type: cell-based; settings: concentration not given here
T1 sequence (whole entry): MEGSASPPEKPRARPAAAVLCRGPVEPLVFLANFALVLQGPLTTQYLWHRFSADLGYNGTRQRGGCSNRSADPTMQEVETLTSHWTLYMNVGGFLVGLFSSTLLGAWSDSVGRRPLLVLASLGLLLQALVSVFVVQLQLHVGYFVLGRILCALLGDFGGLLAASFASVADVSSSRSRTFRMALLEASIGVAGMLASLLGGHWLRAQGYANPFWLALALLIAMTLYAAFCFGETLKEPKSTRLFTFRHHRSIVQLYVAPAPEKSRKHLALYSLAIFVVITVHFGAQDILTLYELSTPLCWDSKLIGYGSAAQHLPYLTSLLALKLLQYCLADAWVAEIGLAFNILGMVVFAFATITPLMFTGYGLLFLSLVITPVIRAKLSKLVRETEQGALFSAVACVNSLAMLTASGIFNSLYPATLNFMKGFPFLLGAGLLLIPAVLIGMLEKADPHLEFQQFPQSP

[13] = system: Mus musculus; assay: Toxicity in human IGROV1 cells expressing human RFC, FRalpha and PCFT xenografted SCID mouse assessed as weight loss at 25 mg/kg, iv administered on days 3, 7, 11, 15, and 19 postimplantation measured on day 27 post last treatment; assay type: organism-based, IGROV-1; set-up: dose 25 mg/kg, route intravenous; settings: in vivo
Outline: (§4)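 Female ICR SCID mice (10 weeks old) were fed a folate-deficient or folate-replete diet from 24 days before implant. IGROV1 tumor fragments (30–60 mg) were implanted bilaterally s.c. by trocar, and mice were randomized. Dosing was i.v. on a Q4dx5 schedule (days 3, 7, 11, 15, 19). Mice were weighed daily to track weight-loss nadir and recovery.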

[14] = system: IGROV-1; assay: Antitumor activity against human IGROV1 cells expressing human RFC, FRalpha and PCFT xenografted in SCID mouse assessed as tumor growth inhibition at 25 mg/kg, iv administered on days 3, 7, […], […], and […] postimplantation; assay type: functional
[15] = system: KB; assay: Antiproliferative activity against human KB cells expressing human RFC, FRalpha and PCFT assessed as reduction of viable cells after 96 hrs in the presence of 200 nM folic acid; assay type: functional, cell-based
Outline: as §1

[16] = target: T1, Proton-coupled folate transporter (Homo sapiens); assay: Inhibition of human PCFT-mediated [3H]MTX uptake expressed in chinese hamster R2 cells at pH 5.5 by dixon plot analysis relative to PMX; assay type: cell-based; settings: concentration not given here
[17] = Inhibition of GARFTase in chinese hamster R2 cells expressing human PCFT assessed as incorporation of [14C]glycine into [14C]formyl GAR in the presence of 4 uM azaserine; assay type: cell-based, Cricetulus griseus
[18] = system: Mus musculus; assay: Toxicity in human IGROV1 cells expressing human RFC, FRalpha and PCFT xenografted SCID mouse assessed as reversible weight loss at 25 to 40 mg/kg, iv administered on days 3, 7, 11, 15, and 19 postimplantation; assay type: organism-based, IGROV-1; set-up: dose 25-40 mg/kg, route intravenous; settings: in vivo
Outline: as §2

[19] = system: R2; assay: Antiproliferative activity against chinese hamster R2 cells expressing human PCFT assessed as growth inhibition in the presence of 320 uM AICA; assay type: functional, cell-based; settings: Cricetulus griseus
Outline: as §3

[20] = system: R2; assay: Antiproliferative activity against chinese hamster R2 cells expressing human PCFT assessed as inhibition of colony formation after 10 to 14 days; assay type: functional, cell-based, Cricetulus griseus
[21] = system: IGROV-1; assay: Antitumor activity against human IGROV1 cells expressing human RFC, FRalpha and PCFT xenografted in SCID mouse assessed as tumor growth inhibition at 40 mg/kg, iv administered on days 3, 7, […], […], and […] postimplantation; assay type: functional
[22] = system: IGROV-1; assay: Antiproliferative activity against human IGROV1 cells expressing human RFC, FRalpha and PCFT assessed as reduction of viable cells after 96 hrs; assay type: functional, cell-based; settings: IGROV-1, 96 h
[23] = system: Mus musculus; assay: Toxicity in human IGROV1 cells expressing human RFC, FRalpha and PCFT xenografted SCID mouse assessed as weight loss at 25 mg/kg, iv administered on days 3, 7, 11, 15, and 19 postimplantation measured on day 8 post last treatment; assay type: organism-based, IGROV-1; set-up: dose 25 mg/kg, route intravenous; settings: in vivo
Outline: as §4

[24] = system: Mus musculus; assay: Toxicity in human IGROV1 cells expressing human RFC, FRalpha and PCFT xenografted SCID mouse assessed as mortality at 25 to 40 mg/kg, iv administered on days 3, 7, […], […], and […] postimplantation; assay type: organism-based, IGROV-1; settings: in vivo
[25] = system: IGROV-1; assay: Antiproliferative activity against human IGROV1 cells expressing human RFC, FRalpha and PCFT assessed as reduction of viable cells after 96 hrs in the presence of 200 nM folic acid; assay type: functional, cell-based; settings: IGROV-1, 96 h
Outline: as §1

SMILES: Nc1nc2[nH]c(CCCc3ccc(C(=O)N[C@@H](CCC(=O)O)C(=O)O)s3)cc2c(=O)[nH]1
- IC50 [1]: 288 nM
- IC50 [2]: > 1000 nM
- Activity [3]: 9.4%
- Activity [4]: inactive
- IC50 [5]: 101 nM
- IC50 [6]: 0.26 nM
- T/C [7]: 67%
- IC50 [8]: 274 nM
- Activity [9]: 6.3%
- Activity [10]: Non-toxic
- Activity [11]: 90%
- inhibition [12]: 18%
- Activity [13]: Non-toxic
- T/C [14]: 16%
- IC50 [15]: > 1000 nM
- inhibition [16]: 35%
- IC50 [17]: 0.69 nM
- Activity [18]: 2.7%
- Activity [19]: inactive
- IC50 [20]: 1.4 nM
- T/C [21]: 14%
- IC50 [22]: 0.55 nM
- Activity [23]: Non-toxic
- Activity [24]: Non-toxic
- IC50 [25]: > 1000 nM
